Measurements gathered from unrelated publications.
Protocols differ between the studies behind these lines. Values after ≈ are worked out from the molar mass of the structure shown.

| Compound | target or system | test | system | conditions | quantity | value |
| --- | --- | --- | --- | --- | --- | --- |
| CCCCCCCCCCOc1cc2c(O)c(C(=O)OCC)cnc2cc1OCC | Plasmodium falciparum | parasite growth, SYBR Green | W2 | blood stage | IC50 | < 0.0057 µM |
| CC(C(=O)NOCc1ccccc1)c1cccc(C(OC(=O)NOCc2ccccc2)c2ccccc2)c1 (stereo not shown) | FM3A | cell growth or viability | – | 48 h | IC50 | 11 µM |
| CCc1nc2nc(C)cc(Nc3cc(C)cc(C)c3)n2n1 | Plasmodium falciparum | parasite growth, SYBR Green | 3D7 | – | EC50 | 96.5 nM |
| C[C@]12CC[C@@H](O)C[C@@H]1CC[C@@H]1[C@@H]2CC[C@]2(C)[C@@H]([N+](=O)[O-])CC[C@@H]12 | – | 6 Hz seizures | mouse | intraperitoneal | ED50 | 5.3 mg/kg |
| Cc1sc(CNCCCNc2cc(=O)c3ccccc3[nH]2)c(I)c1C | Plasmodium falciparum | parasite growth, SYBR Green | 3D7 | – | EC50 | 339 nM |
| COc1cc2c(cc1OS(N)(=O)=O)CCN(Cc1cc(Br)c(OC)c(OC)c1)C2 | CNSSF-539 | cell growth or viability, SRB | – | – | GI50 | 22 nM |
| CC(C(=O)NCc1ccccc1)c1cccc(C(OC(=O)NCc2ccccc2)c2ccccc2)c1 (stereo not shown) | FM3A | cell growth or viability | – | 48 h | IC50 | 14 µM |
| C[C@]1(O)CC[C@@]2(C)[C@@H](CC[C@@H]3[C@@H]2CC[C@]2(C)[C@@H]([N+](=O)[O-])CC[C@@H]32)C1 | – | 6 Hz seizures | mouse | intraperitoneal | ED50 | > 100 mg/kg |
| CCCn1c(O)nnc1SCC(=O)Nc1cc(C(F)(F)F)ccc1Cl | Plasmodium falciparum | parasite growth, SYBR Green | 3D7 | – | EC50 | 66.6 nM |
| NNC(=O)c1ccncc1 | Mycolicibacterium aurum | microbial growth, agar dilution | – | – | MIC | 6.3 µg/mL (≈ 45.9 µM) |
| CC(C(=O)NCC1CCCCC1)c1cccc(C(OC(=O)NCC2CCCCC2)c2ccccc2)c1 (stereo not shown) | L1210 | cell growth or viability | – | 48 h | IC50 | 11 µM |
| c1csc(-c2nnc3sc(Cc4ccc5c(c4)CCCC5)nn23)c1 | Plasmodium falciparum | parasite growth, SYBR Green | 3D7 | 72 h | EC50 | > 12500 nM |
| Cc1cc(NC2Cc3cc(F)c(F)cc3C2)n2nc(C(C)(F)F)nc2n1 | Plasmodium falciparum | parasite growth | HB3 | drug-resistant strain, blood stage | EC50 | 21 nM |
